Measured values: ChEMBL document CHEMBL4033621, “Design, synthesis and biological evaluation of new pyrazolyl-ureas and imidazopyrazolecarboxamides able to interfere with MAPK and PI3K upstream signaling involved in the angiogenesis” (Eur J Med Chem, 2017)
Activity calls are given as the source filed them. The rule behind the calls is not given here.

What was measured:
Homo sapiens [1] = species on record: Homo sapiens; assay: Effect on VEGF-stimulated MAPK signaling pathway in HUVEC assessed as p38 MAPK phosphorylation level at 20 uM pretreated for 10 mins followed by VEGF stimulation and subsequent compound addition measured after 20 mins by Western blot analysis relative to control
Outline: (§1)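 HUVEC grown to confluence in M199 with 10% FCS, ECGS, heparin, hydrocortisone, then starved ≥4 h in medium alone. Pre-incubated 10 min at 37°C with compound 20 µM in DMSO, then VEGF 50 ng/mL plus compound for 20 min. Lysates (30 µg) immunoblotted for phospho-ERK1/2, phospho-p38MAPK or phospho-Akt, with tubulin as loading control. ECL detection, densitometry. Results given relative to VEGF+DMSO on the same blot (100%), ≥2 independent experiments.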

Homo sapiens [2] = species on record: Homo sapiens; assay: Effect on VEGF-stimulated MAPK signaling pathway in HUVEC assessed as ERK1/2 phosphorylation level at 20 uM pretreated for 10 mins followed by VEGF stimulation and subsequent compound addition measured after 20 mins by Western blot analysis relative to control; outline: as §1
Homo sapiens [3] = species on record: Homo sapiens; assay: Effect on VEGF-stimulated PI3K signaling pathway in HUVEC assessed as AKT phosphorylation level at 20 uM pretreated for 10 mins followed by VEGF stimulation and subsequent compound addition measured after 20 mins by Western blot analysis relative to control; outline: as §1
HUVEC = assay: Antimigratory activity against VEGF-stimulated HUVEC at 20 uM measured up to 15 hrs in presence of CMFDA probe by microscopy-based wound healing assay; assay type: functional, cell-based; conditions: Homo sapiens
Outline: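 Confluent HUVEC (48 h growth) labelled with CMFDA (1:5000 of 10 mM stock), scratched with sterile tip, washed with PBS, then given VEGF 50 ng/mL plus compound 20 µM (DMSO control). Wounds imaged at 0 and 15 h by microscopy. Colonized area = area 0 h − area 15 h, expressed as percent of control set at 100%.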

Structure (SMILES)	Activity (Homo sapiens [1])	Activity (Homo sapiens [2])	Activity (Homo sapiens [3])	Activity (HUVEC)
CC(C)(C)c1cc(NC(=O)Nc2ccccc2F)n(CC(O)c2ccccc2)n1 (stereo not given)	-74%	Active	inactive	inactive
CCOC(=O)c1cc(NC(=O)Nc2ccccc2F)n(CC(O)c2ccccc2)n1 (stereo not given)	97%	-89%	inactive	inactive
CC(C)(C)c1cc(NC(=O)Nc2cccc(C(F)(F)F)c2)n(CC(O)c2ccccc2)n1 (stereo not given)	Active	Active	–	inactive
CCOC(=O)c1cc2n(n1)CC(c1ccccc1)N2C(=O)Nc1ccc(F)cc1 (stereo not given)	Active	–	Active	inactive
CCOC(=O)c1cc(NC(=O)Nc2ccc(F)cc2)n(CC(O)c2ccccc2)n1 (stereo not given)	-81%	Active	inactive	inactive
CCOC(=O)c1cnn(CC(=O)c2ccccc2)c1NC(=O)Nc1ccc(F)cc1	Active	Active	96%	inactive
CC(C)(C)c1cc2n(n1)CC(c1ccccc1)N2C(=O)Nc1ccc(F)cc1 (stereo not given)	Active	–	Active	inactive
CCOC(=O)c1cnn(CC(C)O)c1NC(=O)Nc1cccc(C(F)(F)F)c1 (stereo not given)	Active	Active	Active	inactive
CC(C)(C)c1cc2n(n1)CC(c1ccccc1)N2C(=O)Nc1ccccc1F (stereo not given)	Active	–	inactive	inactive
CCOC(=O)c1cnn(CC(O)c2ccccc2)c1NC(=O)Nc1cccc(C(F)(F)F)c1 (stereo not given)	150%	-70%	-37%	inactive
CCOC(=O)c1cc2n(n1)CC(c1ccccc1)N2C(=O)Nc1ccccc1F (stereo not given)	Active	–	inactive	inactive
CC(C)(C)c1cc(NC(=O)Nc2ccc(F)cc2)n(CC(O)c2ccccc2)n1 (stereo not given)	-70%	-67%	-83%	inactive
CCOC(=O)c1cnn(CC(O)CC)c1NC(=O)Nc1cccc(C(F)(F)F)c1 (stereo not given)	Active	inactive	Active	inactive
CCOC(=O)c1cnn(CC(=O)c2ccccc2)c1NC(=O)Nc1cccc(F)c1	Active	Active	63%	inactive
CCOC(=O)c1cc(NC(=O)Nc2cccc(F)c2)n(CC(O)c2ccccc2)n1 (stereo not given)	Active	Active	51%	inactive
CCOC(=O)c1cc(NC(=O)Nc2cccc(C(F)(F)F)c2)n(CC(O)c2ccccc2)n1 (stereo not given)	-61%	Active	inactive	inactive
CC(C)(C)c1cc(NC(=O)Nc2cccc(F)c2)n(CC(O)c2ccccc2)n1 (stereo not given)	199%	Active	Active	inactive
CCCC(O)Cn1ncc(C(=O)OCC)c1NC(=O)Nc1cccc(C(F)(F)F)c1 (stereo not given)	180%	-59%	-29%	Active
CCOC(=O)c1cnn(CC(=O)c2ccccc2)c1NC(=O)Nc1ccccc1F	Active	inactive	inactive	inactive

More lines, main results first:

Activity (Homo sapiens [1])	Activity (Homo sapiens [2])	Activity (Homo sapiens [3])	Structure (SMILES)	Activity (HUVEC)
Active	–	Active	CCOC(=O)c1cc2n(n1)CC(c1ccccc1)N2C(=O)Nc1cccc(F)c1 (stereo not given)	inactive
140%	–	Active	CC(C)(C)c1cc2n(n1)CC(c1ccccc1)N2C(=O)Nc1cccc(C(F)(F)F)c1 (stereo not given)	inactive
200 to 300%	-26%	Active	CCOC(=O)c1cnn2c1N(C(=O)Nc1cccc(C(F)(F)F)c1)C(c1ccccc1)C2 (stereo not given)	inactive
200 to 300%	inactive	Active	NC(=O)c1cnn2c1N(C(=O)Nc1cccc(C(F)(F)F)c1)C(c1ccccc1)C2 (stereo not given)	inactive
Active	Active	Active	CCOC(=O)c1cnn(CC(=O)c2ccccc2)c1NC(=O)Nc1cccc(C(F)(F)F)c1	inactive
Active	–	Active	CC(C)(C)c1cc2n(n1)CC(c1ccccc1)N2C(=O)Nc1cccc(F)c1 (stereo not given)	inactive
Active	-75%	Active	CCOC(=O)c1cc2n(n1)CC(c1ccccc1)N2C(=O)Nc1cccc(C(F)(F)F)c1 (stereo not given)	inactive
200 to 300%	83%	Active	O=C(c1cnn2c1N(C(=O)Nc1cccc(C(F)(F)F)c1)C(c1ccccc1)C2)N1CCCCC1 (stereo not given)	inactive
